Legend:
Type in all cases: functional
Conditions in all cases: read-out: GI
Digitaria sanguinalis [1] = assay: Herbicidal activity against Digitaria sanguinalis (hairy crabgrass) assessed as root growth inhibition at 10 mg/L applied to germinated seeds measured after 65 hr at 28 degC
Summary of the method: (§1)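 Compounds dissolved in DMF with Tween 20 and diluted in distilled water to an emulsion. Germinated seeds, usually 15 per plate, were placed on two filter papers wetted with test solution in a Petri dish. Plates were kept in the dark for 65 h at 28 (±1) ºC. Root lengths of 10 seeds per plate were measured and averaged. Blank was emulsion without compound; quizalofop-P-ethyl served as control.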

Digitaria sanguinalis [2] = assay: Herbicidal activity against Digitaria sanguinalis (hairy crabgrass) assessed as root growth inhibition at 50 mg/L applied to germinated seeds measured after 65 hr at 28 degC; summary of the method: as §1
Digitaria sanguinalis [3] = assay: Herbicidal activity against Digitaria sanguinalis (hairy crabgrass) assessed as root growth inhibition at 100 mg/L applied to germinated seeds measured after 65 hr at 28 degC; summary of the method: as §1
Brassica napus [4] = assay: Herbicidal activity against Brassica napus (oilseed rape) assessed as root growth inhibition at 10 mg/L applied to germinated seeds measured after 65 hr at 28 degC; summary of the method: as §1
Brassica napus [5] = assay: Herbicidal activity against Brassica napus (oilseed rape) assessed as root growth inhibition at 50 mg/L applied to germinated seeds measured after 65 hr at 28 degC; summary of the method: as §1
Brassica napus [6] = assay: Herbicidal activity against Brassica napus (oilseed rape) assessed as root growth inhibition at 100 mg/L applied to germinated seeds measured after 65 hr at 28 degC; summary of the method: as §1

SMILES	inhibition of growth at 10 µg/mL (Digitaria sanguinalis [1])	inhibition of growth at 50 µg/mL (Digitaria sanguinalis [2])	inhibition of growth at 100 µg/mL (Digitaria sanguinalis [3])	inhibition of growth at 10 µg/mL (Brassica napus [4])	inhibition of growth at 50 µg/mL (Brassica napus [5])	inhibition of growth at 100 µg/mL (Brassica napus [6])
Cc1cc(C)nc(Oc2ccc(OCC(=O)OC(C)C)cc2)n1	35%	95.1%	100%	9.2%	14.3%	26.4%
COC(=O)COc1ccc(Oc2nc(OC)cc(OC)n2)cc1	42.8%	98.5%	100%	22.9%	34.4%	39.8%
COc1cc(OC)nc(Oc2ccc(OCC(=O)OC(C)C)cc2)n1	32.7%	96.5%	100%	14.6%	21%	25.1%
CCOC(=O)COc1ccc(Oc2nc(C)cc(C)n2)cc1	38.5%	98.4%	100%	14.2%	32.7%	58.4%
CCCCOC(=O)COc1ccc(Oc2nc(C)cc(C)n2)cc1	42.6%	97.6%	100%	21.5%	34.2%	50.2%
COC(=O)COc1ccc(Oc2nc(C)cc(C)n2)cc1	44.7%	97.3%	100%	11.9%	26.7%	44.7%
CCOC(=O)COc1ccc(Oc2nc(OC)cc(OC)n2)cc1	39.9%	96.2%	100%	13.4%	31%	41.1%
CCCCOC(=O)COc1ccc(Oc2nc(OC)cc(OC)n2)cc1	41.8%	96.9%	100%	9.5%	13.4%	28.3%
CCCOC(=O)COc1ccc(Oc2nc(OC)cc(OC)n2)cc1	32.5%	95.2%	100%	10.1%	13.1%	15.9%
CCCOC(=O)COc1ccc(Oc2nc(C)cc(C)n2)cc1	36.9%	97.5%	100%	12.1%	33.9%	54.5%
CCOC(=O)[C@@H](C)Oc1ccc(Oc2cnc3cc(Cl)ccc3n2)cc1 [QUIZALOFOP-P-ETHYL]	63.5%	95.3%	100%	33.8%	39.2%	51.2%
